Rows were chosen to be rich in hits. Some 4.3% of all compounds tested hit in one or more screens of this group.
STAT3 act = IL-6 driven STAT3 reporter potentiators, primary screen, U3A cells, luciferase, luminescence, MLSCN library; activation (% of control), % at 5.6 µM; 0.91% of 190,000 active; AID 871, 2007; IL-6 STAT3-luciferase reporter; 100% = signal with IL-6 EC80 alone;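 active means activation above the screen-wide mean of compound activation plus 3 SD, cut at about 130% in these data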;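 further: 0% = background luminescence of wells with medium and substrate only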
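Material: human STAT1-deficient U3A cells with stable STAT3-luciferase reporter / Probe or stimulus: IL-6 stimulus at 33 ng/mL final / Schedule: 1 h compound pre-exposure, 6 h IL-6 stimulation, 37 °C / Technique: luminescence / Read-out basis: percent of IL-6-only median luminescence / Control set: IL-6-only high control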
STAT3 inh-1 = IL-6 driven STAT3 reporter inhibitors, primary screen, U3A cells, luciferase, luminescence, MLSCN library; IL-6 STAT3-luciferase reporter; host cell line lacks STAT1; inhibition, % at 5.5 µM; 0.89% of 190,000 active;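 active means inhibition above the mean inhibition across all screened compounds plus 3 SD, cut at about 44% in these data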;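 further: 0% = DMSO only wells and 100% = 100 µM nifuroxazide control wells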
STAT1 activator = STAT1 signaling activators, primary screen, cell-based, HTS, luciferase reporter. NIH 3T3 STAT1-luciferase reporter, IFN-gamma, luminescence; 100% = IFN-gamma alone, no compound. activation (% of control), % at 5.5 µM. 2.6% of 200,000 active;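 active means activation above the screen-wide mean activation plus 3 SD, cut at about 130% in these data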;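 further: raw ratio to IFN-gamma control signal so 100% means no change and 0% no light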
STAT1 inh = STAT1 signaling inhibitors, primary screen, cell-based, HTS, luciferase reporter; NIH 3T3 STAT1-luciferase reporter, IFN-gamma, luminescence; inhibition, % at 5.5 µM; 0.35% of 200,000 active; AID 920, 2007;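 active means inhibition above a set limit, the mean inhibition across all tested compounds plus 3 SD, cut at about 34% in these data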;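 further: 0% = IFN-gamma with DMSO and 100% = IFN-gamma with 300 µM nifuroxazide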
STAT3 inh-2 = STAT3 reporter inhibitors, retest of hits, confirmation, U3A cells, luciferase, luminescence. shares compounds with STAT3 inh-1. IL-6 STAT3 luciferase reporter; cell line lacks STAT1. inhibition, % at 5.7 µM. 45% of 1,200 active. AID 1265, 2008;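 active means inhibition above the hit cutoff computed for the primary STAT3 screen, cut at about 44% in these data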;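 further: 0% = IL-6 plus DMSO and 100% = IL-6 plus nifuroxazide control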
NFkB inh STAT3ct = NF-kB reporter inhibitors in human cells, confirmation, counter-screen for STAT3 inhibitor project, cell-based, HEK293T, luciferase, TNF-alpha stimulus. TNF-alpha induced. shares compounds with STAT3 inh-1. inhibition, % at 5.7 µM. 36% of 1,200 active;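 active means inhibition above the mean of solvent-only control wells plus 3 SD, cutoff set per campaign, cut at about 13% in these data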;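 further: 0% = TNF-alpha with DMSO and 100% = TNF-alpha with MG high control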
STAT1 inh STAT3c = STAT1 reporter inhibitors, IFN-gamma induced, confirmation, counter-screen for STAT3 inhibitor project, cell-based, NIH 3T3, luciferase luminescence; shares compounds with STAT3 inh-1; NIH 3T3 STAT1-luciferase reporter; inhibition, % at 5.7 µM; 27% of 1,200 active; AID 1317, 2008;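 active means inhibition above the mean plus 3 SD of solvent-only control wells, limit set per screening run, cut at about 16% in these data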;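 further: 0% = DMSO with IFN-gamma and 100% = nifuroxazide control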
The depositor's hits bear a star; · = no result given.

SMILES	STAT3 act	STAT3 inh-1	STAT1 activator	STAT1 inh	STAT3 inh-2	NFkB inh STAT3ct	STAT1 inh STAT3c
CC(=O)c1cn(CC(=O)Nc2ccc(C)cc2C)c2ccccc12	51	62*	73	26	61*	12	22*
O=C1c2cccc3cccc(c23)C(=O)N1c1ccncc1	77	29	85	10	·	·	·
O=C1CSC(=S)N1N1C(=O)c2cccc([N+](=O)[O-])c2C1=O	99	7	99	-1	·	·	·
Cc1ccc(-c2nc(NC(=O)c3nn(C)cc3[N+](=O)[O-])sc2C)cc1C	62	49*	74	28	28	17*	1
O=C(Nc1cccnc1)c1cc(-c2ccc(F)cc2)on1	96	12	104	-6	·	·	·
Cn1c(=O)n(C)c2cc([N+](=O)[O-])c(N3CCN(C(=O)c4ccccc4Cl)CC3)cc21	53	63*	84	18	40	9	11
CSCCC(NS(=O)(=O)c1c(Cl)cccc1Cl)C(=O)O (stereo unspecified)	104	-3	98	2	·	·	·
Cc1ccc(NC(=O)CSc2nc3c([nH]c4ccccc43)c(=O)n2C)cc1	112	-5	85	16	·	·	·
Cc1cc([N+](=O)[O-])nn1CC(=O)NCc1nc2ccccc2[nH]1	96	8	102	-3	·	·	·
Cc1cc(C)cc(N(C(=O)c2sc(C)nc2C)C(C(=O)NC(C)(C)C)c2ccncc2)c1 (stereo unspecified)	102	4	92	7	·	·	·
c1csc(-c2csc3ncnc(NCCCN4CCOCC4)c23)c1	65	46*	86	15	31	8	15
O=C(Nc1cc2c(cc1Cl)OCCO2)c1ccco1	92	13	128	-31	·	·	·
O=C(NC1CC1)C1CCN(C2CCN(C(=O)c3ccc4cccc(F)c4n3)CC2)CC1	101	3	108	-10	·	·	·
CCOc1ccc(-c2nnc(-c3ccccc3)o2)cc1	48	66*	86	19	38	4	-61
CCCN(C(=O)c1ccco1)c1nnc(-c2ccccc2C)s1	98	7	108	-10	·	·	·
O=C(NCCNC(=O)c1ccc([N+](=O)[O-])cc1)c1ccncc1	100	2	103	-5	·	·	·
CCC(OC(C)=O)c1cc2c(cc1[N+](=O)[O-])OCCO2 (stereo unspecified)	102	3	101	-3	·	·	·
c1ccc(-n2nnc3c(N4CCOCC4)ncnc32)cc1	32	81*	90	11	40	2	-53
c1csc(CNc2ccc3c(c2)OCCO3)c1	28	86*	86	16	-93	-7	-80
COc1ccc(C)cc1NC(=O)c1cc2c(s1)CCC2	112	-19	111	-12	·	·	·
O=C(C1CCC(C(=O)N2CCc3ccccc32)CC1)N1CCc2ccccc21 (stereo unspecified)	95	11	97	4	·	·	·
Cc1cc(OCC(=O)Nc2ccncc2)cc(C)c1Br	45	68*	99	1	66*	-7	-14
Cc1nn(C)c(C)c1CN(C)S(=O)(=O)c1ccc(F)cc1	82	24	86	16	·	·	·
Nc1[nH]n(-c2ccccc2)c(=O)c1N=Nc1ccc2c(c1)OCCO2	65	45*	120	-22	10	-15	-94
Cc1cc(CNC(=O)c2cccc([N+](=O)[O-])c2C)c2ccccc2n1	60	51*	76	25	54*	14*	22*
SMILES	STAT3 act	STAT3 inh-1	STAT1 activator	STAT1 inh	STAT3 inh-2	NFkB inh STAT3ct	STAT1 inh STAT3c
CCc1cc(CNC(=O)CC2C(=O)NCCN2Cc2cccc(OC)c2)on1 (stereo unspecified)	99	5	100	-2	·	·	·
CCC(CC)C(=O)NCCCN1CCOCC1	101	-2	103	-3	·	·	·
Cc1cc(C(=O)CSc2nc(N)cc(=O)[nH]2)c(C)n1-c1ccc(OC(F)F)cc1	49	64*	70	32	74*	19*	25*
O=C(O)c1cc2c(s1)-c1ccccc1OC2	108	-2	98	3	·	·	·
Nc1nc(SCc2ccc(F)cc2)ns1	106	0	112	-13	·	·	·
Cc1ccc2nc(-c3ccccc3N)[nH]c2c1	47	67*	78	21	12	-37	-149
Nc1ccc2oc3ccccc3c2c1	97	3	106	-7	·	·	·
O=C(CSc1ccc2ccccc2c1)Nc1ccncc1	61	50*	94	6	45*	-3	-1
COc1ccc(-c2nn(C)c(=O)c3ccccc23)cc1NC(=O)COc1ccc(C)cc1	46	65*	86	16	49*	10	13
Clc1ccc(OCc2nc(-c3ccccn3)no2)c(Br)c1	56	57*	107	-8	13	-16	-124
O=C(NCC1CCCO1)C1CCCN1C(=O)Nc1ccc(Cl)c(Cl)c1 (stereo unspecified)	98	4	94	5	·	·	·
CCc1nc(C)cn1S(=O)(=O)c1cc(C)c(OC)c(C)c1C	57	54*	81	21	45*	10	17*
CCOc1ccc(-c2nc[nH]c2[N+](=O)[O-])cc1	102	2	104	-2	·	·	·
COC(C(=O)NNC(=O)CCc1ccccc1)c1ccccc1 (stereo unspecified)	97	12	99	1	·	·	·
CCN1/C(=C/c2ccc3cc(C)ccc3[n+]2CC)Sc2ccccc21	24	91*	77	26	88*	37*	21*
Cc1ccc2[nH]c3c(c2c1)CC/C(=C/c1ccccc1)C3=O	91	11	120	-22	·	·	·
CCOc1ccc2nc(NC(=O)c3ccoc3C)sc2c1	38	79*	71	32	47*	14*	-67
COc1ccc(-[n+]2c(C)cc(/C=C3\Sc4ccccc4N3C)cc2C)cc1	28	85*	74	28	85*	56*	2
CC(C)Oc1ccc(C(=O)Nc2ccc(N(C)C)cc2)cc1	61	54*	109	-10	35	-9	-36
Cc1sc2ncnc(NCC(C)(C)N3CCOCC3)c2c1C	61	47*	80	24	56*	16*	18*
CC(C)OC(=O)CSc1nnc2c(n1)[nH]c1ccc(F)cc12	77	31	84	16	·	·	·
CCOC(=O)c1oc2ccc(S(=O)(=O)Nc3ccc4c(c3)n(C)c(=O)n4C)cc2c1C	53	60*	85	16	57*	10	14
CN(C)CCCNC(=O)c1cc2sc3ccccc3c2s1	102	4	106	-7	·	·	·
